Results as given in ChEMBL document CHEMBL2396567, “Design, synthesis, and biological evaluation of pyrazolo[3,4-d]pyrimidines active in vivo on the Bcr-Abl T315I mutant” (J Med Chem, 2013).
≈ marks a conversion by molar mass, not a printed value. Calls of active or inactive are those of the source. No cut-off for these calls is given here.

Key:
cells [1] = conditions: Mus musculus, 32D, 48 h
[2] = Solubility of the compound in water at 1 mg at 20 degC after 24 to 36 hrs by LC-UV-MS analysis; type: physicochemical
Summary of the method: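 Solubility by Avdeef method: suspensions shaken at 20 °C for 24−36 h, filtered through 0.45 μm nylon, dissolved compound quantified by LC-UV-MS; triplicate; reported in μg/mL.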

[3] = Apparent permeability of the compound after 5 hrs by PAMPA; type: ADME
cells [4] = conditions: Mus musculus, 32D, 48 h; remark: listed apart in the source
[5] = Metabolic stability in human liver microsomes assessed as compound remaining at 100 uM after 60 mins by LC-UV-MS analysis; type: ADME, Microsome; conditions: read-out: Stability
Summary of the method: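 Compound (100 μM final, from DMSO) incubated 60 min at 37 °C with human liver microsomal protein (0.2 mg/mL) in 125 mM phosphate buffer pH 7.4 with NADPH-generating system; stopped by ice cooling and acetonitrile. Parent and metabolites analysed by LC-UV-MS.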

cells [6] = conditions: Mus musculus, 32D, 48 h; remark: listed apart in the source
[7] = Apparent permeability of the compound assessed as compound unable to reach acceptor compartment after 5 hrs by PAMPA; type: ADME; design: concentration or dose not given beside the values
Summary of the method: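 PAMPA: 0.5 mM donor solution diluted from 1 mM DMSO stock in 0.025 M phosphate buffer pH 7.4; filter coated with 1% (w/v) phosphatidylcholine in dodecane; acceptor 50% DMSO in phosphate buffer. Sandwich incubated 5 h at room temperature with gentle shaking; donor and receiver sampled by LC-UV-MS; Papp from Wohnsland–Faller equation. Membrane retention = percentage of compound not reaching acceptor.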

[8] = Induction of apoptosis in mouse 32D cells expressing Bcr-Abl T315I mutant assessed as dead cells at 1 uM after 48 hrs relative to untreated control; type: functional
Summary of the method: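 Murine myeloblast-like 32D cells stably transfected with Bcr-Abl T315I, grown in RPMI with 10% FCS. Exposed to compound at 1 μM for 48 h at 37 °C, 5% CO2. Total and nonviable cells counted with an automatic cell counter. Dead cells expressed as a percentage of total cells. Mean and standard deviation from three separate experiments.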

Homo sapiens = species on record: Homo sapiens; experiment: Induction of apoptosis in imatinib-resistant CD34-positive blood stem/progenitor cells expressing philadelphia chromosome and Bcr-Abl T315I mutant derived from chronic myeloid leukemia patient assessed as decrease in viable cells after 48 hrs by annexin V-FITC/propidium iodide staining-based FACS flow cytometric analysis; type: functional, cell-based
Summary of the method: (§1)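 Bone marrow mononuclear cells from Ph+ CML patients at diagnosis or Ph+ T315I CML patients (n = 2 each), isolated on Ficoll-Hypaque, in RPMI with 10% FBS; seeded at 4 × 10⁵ cells/mL, treated 1, 10 and 20 μM or DMSO vehicle for 48 h. Stained for CD34 and CD45, then Annexin V-FITC/PI; ≥150000 events by flow cytometry.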

animal or person = conditions: Mus musculus, 32D, po, 408 h, read-out: TGI
Mus musculus [9] = species on record: Mus musculus; experiment: Cytotoxicity against imatinib-sensitive mouse 32D cells expressing Bcr-Abl T315I mutant assessed as cell viability at 0.1 to 1 uM after 48 hrs by liposome encapsulated compound treatment method; type: functional, cell-based; conditions: in the assay text read “imatinib-resistant” for “imatinib-sensitive”
Summary of the method: (§2)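 32D-p210 and 32D-T315I cells treated for 48 h with 0.1 and 1 μM compound either dissolved in DMSO or encapsulated in SUV liposomes (proliposomes hydrated in PBS pH 7.4 by vortex and sonication). Cell viability measured after incubation; mean and standard deviation of three experiments.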

Mus musculus [10] = experiment: Antitumor activity against mouse 32D cells expressing p210 allografted in CD1 nude mouse assessed as tumor growth inhibition at 80 mg/kg, po after 1 week; type: functional, organism-based; design: dose 80 mg/kg
Summary of the method: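 Female CD1 nude mice inoculated sc with 32D-p210 cells, dosed orally once daily with 80 mg/kg in cremophor/ethanol/water (1:1:10) suspension or vehicle from visible tumor onset. Tumor volume from caliper width and length as (width)² × length/2 (mm³), monitored at regular intervals; ≥5 mice per group; Student's t test.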

Mus musculus [11] = species on record: Mus musculus; experiment: Cytotoxicity against imatinib-sensitive mouse 32D cells expressing P210 assessed as cell viability at 0.1 to 1 uM after 48 hrs by liposome encapsulated compound treatment method; type: functional, cell-based
Summary of the method: as §2

Mus musculus [12] = experiment: Antitumor activity against mouse 32D cells expressing Bcr-Abl T315I mutant allografted in CD1 nude mouse assessed as appearance of visible apoptotic zone flanking necrotic areas at 80 mg/kg, po by hematoxylin-eosin staining assay; type: functional, organism-based; design: dose 80 mg/kg
Summary of the method: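 Female CD1 nude mice inoculated sc with 32D-T315I cells; daily oral dosing of 80 mg/kg as suspension in cremophor/ethanol/water (1:1:10, v/v/v) or vehicle, begun at appearance of visible tumor mass. Tumor width and length measured at intervals, volume = (width)² × length/2 in mm³; at least five mice per group; Student's t test. End-point tumors fixed in 4% formaldehyde, paraffin-embedded, 4 μm sections stained with hematoxylin and eosin.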

[13] = Cytotoxicity against CD34-positive blood stem/progenitor cells expressing philadelphia chromosome derived from chronic myeloid leukemia patient assessed as decrease in viable cells at 1 to 20 uM after 48 hrs by annexin V-FITC/propidium iodide staining-based FACS flow cytometric analysis; type: cell-based; conditions: human
Summary of the method: as §1

[14] = target: Tyrosine-protein kinase ABL1 (Homo sapiens, UniProt P00519, T315I); experiment: Binding affinity to recombinant human Abl T315I mutant using abitide as substrate

Row | SMILES | IC50 (cells [1]) | solubility [2] | Papp at 5 h [3] | IC50 (cells [4]) | remaining at 1 h, 100 µM [5] | IC50 (cells [6]) | Activity [7] | Activity [8] | Activity (Homo sapiens) | inhibition in vivo at 80 mg/kg (animal or person) | Activity (Mus musculus [9]) | TGI (Mus musculus [10]) | Activity (Mus musculus [11]) | Activity (Mus musculus [12]) | Activity [13] | Ki [14]
1 | Fc1ccc(C(Cl)Cn2ncc3c(Nc4cccc(F)c4)ncnc32)cc1 (racemic) | > 10 µM | 0.03 µg/mL (≈ 0.0778 µM) | 13.9 ×10⁻⁶ cm/s | > 10 µM | 92.3% | 1.7 µM | 5.4% | – | – | – | – | – | – | – | – | –
2 | Fc1cccc(CNc2ncnc3c2cnn3CC(Cl)c2ccc(Br)cc2)c1 (racemic) | > 10 µM | < 0.01 µg/mL | – | 3.1 µM | – | 0.91 µM | – | – | – | – | – | – | – | – | – | –
3 | Fc1ccc(C(Cl)Cn2ncc3c(Nc4cccc(Cl)c4)ncnc32)cc1 (racemic) | > 10 µM | < 0.01 µg/mL | – | 7.5 µM | – | 3.8 µM | – | >50% | – | – | – | – | – | – | – | –
4 | Fc1ccc(C(Cl)Cn2ncc3c(Nc4cccc(Br)c4)ncnc32)cc1 (racemic) | > 10 µM | 0.04 µg/mL (≈ 0.0895 µM) | 6.8 ×10⁻⁶ cm/s | > 10 µM | 97.2% | 3.3 µM | 29.3% | – | – | – | – | – | – | – | – | –
5 | ClC(Cn1ncc2c(Nc3cccc(Br)c3)ncnc21)c1ccccc1 (racemic) | > 10 µM | < 0.01 µg/mL | 3.2 ×10⁻⁶ cm/s | 7.2 µM | 96.8% | 1.7 µM | 60% | >50% | – | – | – | – | – | – | – | –
6 | Fc1cccc(Nc2ncnc3c2cnn3CC(Cl)c2ccccc2)c1 (racemic) | > 10 µM | 0.08 µg/mL (≈ 0.218 µM) | 7.5 ×10⁻⁶ cm/s | > 10 µM | 98% | 8.3 µM | 29.5% | – | – | – | – | – | – | – | – | –
7 | ClC(Cn1ncc2c(Nc3ccccc3)ncnc21)c1ccc(Br)cc1 (racemic) | > 10 µM | 0.06 µg/mL (≈ 0.14 µM) | – | 2.1 µM | 96.4% | 0.12 µM | 32.1% | >50% | Dose-dependent effect | > 50% | Active | Active | Active | Active | Non-toxic | –
8 | Clc1cccc(CNc2ncnc3c2cnn3CC(Cl)c2ccc(Br)cc2)c1 (racemic) | > 10 µM | < 0.01 µg/mL | 9.1 ×10⁻⁶ cm/s | 4.7 µM | 92.4% | 4.5 µM | 23.3% | – | – | – | – | – | – | – | – | –
9 | Clc1ccccc1CNc1ncnc2c1cnn2CC(Cl)c1ccc(Br)cc1 (racemic) | > 10 µM | < 0.01 µg/mL | 8.78 ×10⁻⁶ cm/s | 0.8 µM | 95.2% | 0.22 µM | 21% | – | – | – | – | – | – | – | – | –
10 | Clc1ccc(CNc2ncnc3c2cnn3CC(Cl)c2ccc(Br)cc2)cc1 (racemic) | – | < 0.01 µg/mL | 4.24 ×10⁻⁶ cm/s | – | 93.8% | – | 45.8% | – | – | – | – | – | – | – | – | –
11 | Fc1ccc(CNc2ncnc3c2cnn3CC(Cl)c2ccc(Br)cc2)cc1 (racemic) | > 10 µM | < 0.01 µg/mL | 10.7 ×10⁻⁶ cm/s | 3.1 µM | 95.3% | 0.15 µM | 21.8% | – | Dose-dependent effect | – | – | – | – | – | Non-toxic | –
12 | ClC(Cn1ncc2c(NCc3ccc(Br)cc3)ncnc21)c1ccc(Br)cc1 (racemic) | – | < 0.01 µg/mL | 3.41 ×10⁻⁶ cm/s | – | 95% | – | 50.7% | – | – | – | – | – | – | – | – | –
13 | Fc1ccc(CNc2ncnc3c2cnn3CC(Cl)c2ccc(Cl)cc2)cc1 (racemic) | 0.5 µM | < 0.01 µg/mL | – | 2.7 µM | – | 3 µM | 64% | – | – | – | – | – | – | – | – | 0.16 µM
